Reference: ChEMBL document CHEMBL1125404 (J Med Chem, 1992)

Tests used:
[1] = t1/2 (pH 3); type: ADME
[2] = target: Sodium/potassium-transporting ATPase; assay: In vitro evaluation for its ability to inhibit the Na+/K+ ATPase at pH 7.4.; type: protein-complex assay, Canis lupus familiaris
Summary of the method: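 Dog kidney (Na+,K+)-ATPase (20 μg) incubated in 50 mmol/L HEPES pH 7.4 containing (mmol/L) 140 NaCl, 10 KCl, 3 ATP-Mg and 0.5 EDTA, with inhibitor at 0–300 μmol/L.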

[3] = target: Potassium-transporting ATPase (Oryctolagus cuniculus); assay: In vitro evaluation for the inhibition of H+/K+ ATPase at pH < 3 in the gastric glands of isolated rabbit stomach.
[4] = Half life at pH 7.4; type: ADME; details: buffer
[5] = t1/2 (pH 5); type: ADME
[6] = pKa value (pyridine); type: physicochemical
Summary of the method: (§1)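 Measured spectrophotometrically at ambient temperature (25 °C).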

[7] = pKa value (imidazole); type: physicochemical; summary of the method: as §1
[8] = Half life at pH 7.4; Insoluble to measure; type: ADME; details: buffer
[9] = Half life at pH 5; Insoluble to measure; type: ADME; details: buffer
[10] = Half life at pH 3; Insoluble to measure; type: ADME; details: buffer

Row | Structure (SMILES) | half-life [1] [h] | -Log IC50 [2] | IC50 [3] [nM] | half-life [4] [h] | half-life [5] [h] | pKa [6] | pKa [7] | T1/2 [8] | T1/2 [9] | T1/2 [10]
1 | COc1c(C)cnc(C[S+]([O-])c2nc3cc(OC(F)F)ccc3[nH]2)c1C (stereo unspecified) | 0.2 | 4.4 | 501 | 15 | 1.9 | 4.16 | 8.23 | – | – | –
2 | COc1cnc(C[S+]([O-])c2nc3cc(OC(F)F)ccc3[nH]2)c(C)c1OC (stereo unspecified) | 0.2 | 4.6 | 2510 | 60 | 3.7 | 3.73 | 8.35 | – | – | –
3 | COc1ccnc(C[S+]([O-])c2nc3cc(OC(F)(F)C(F)F)ccc3[nH]2)c1OC (stereo unspecified) | 0.3 | 3.8 | 5010 | 160 | 3.6 | 3.86 | 8.08 | – | – | –
4 | COc1ccnc(C[S+]([O-])c2nc3cc(OC(F)F)ccc3[nH]2)c1C (stereo unspecified) | 0.0833 | 5.2 | 631 | 3 | 0.17 | – | – | – | – | –
5 | COc1cnc(C[S+]([O-])c2nc3cc(OCC(F)(F)F)ccc3[nH]2)c(C)c1OC (stereo unspecified) | 0.167 | 4.3 | 2510 | 130 | 3.3 | 3.72 | 8.61 | – | – | –
6 | COc1ccnc(C[S+]([O-])c2nc3cc(OC(F)F)ccc3[nH]2)c1 (stereo unspecified) | 0.167 | 4.3 | 1580 | 51 | 0.8 | – | – | – | – | –
7 | COc1ccnc(C[S+]([O-])c2nc3cc4c(cc3[nH]2)OC(F)(F)O4)c1 (stereo unspecified) | 0.333 | < 3.5 | 2510 | – | 1.4 | 4.29 | 7.92 | Insoluble to measure | – | –
8 | Cc1c(OCC(F)(F)F)ccnc1C[S+]([O-])c1nc2ccccc2[nH]1 (stereo unspecified) [LANSOPRAZOLE] | 0.0667 | 4.4 | – | 40 | 1.1 | 4.01 | 8.78 | – | – | –
9 | COc1ccnc(C[S+]([O-])c2nc3cc4c(cc3[nH]2)OC(F)(F)O4)c1OC (stereo unspecified) | 0.633 | 3.6 | 2510 | > 200 | 6 | 3.84 | 7.97 | – | – | –
10 | COc1cnc(C[S+]([O-])c2nc3cc(OC(F)F)ccc3[nH]2)cc1OC (stereo unspecified) | 0.283 | < 3.5 | 31600 | > 200 | 2.1 | 3.75 | 8.03 | – | – | –
11 | COc1cnc(C[S+]([O-])c2nc3cc4c(cc3[nH]2)OC(F)(F)O4)c(C)c1OC (stereo unspecified) | – | < 3 | 15800 | – | – | – | – | Insoluble to measure | Insoluble to measure | Insoluble to measure
12 | COc1cnc(C[S+]([O-])c2nc3cc(OC(F)(F)C(F)F)ccc3[nH]2)cc1OC (stereo unspecified) | 0.317 | < 3 | 20000 | 140 | 2.9 | – | – | – | – | –
13 | COc1ccnc(C[S+]([O-])c2nc3cc(F)c(OC(F)F)cc3[nH]2)c1OC (stereo unspecified) | 0.433 | 3.4 | 7940 | 150 | 8.3 | 3.76 | 7.76 | – | – | –
14 | COc1cnc(C[S+]([O-])c2nc3cc4c(cc3[nH]2)OC(F)(F)O4)cc1OC (stereo unspecified) | – | < 3 | 63100 | – | – | – | – | Insoluble to measure | Insoluble to measure | Insoluble to measure
15 | COc1cc2[nH]c([S+]([O-])Cc3nccc(OC)c3OC)nc2cc1OC(F)F (stereo unspecified) | 0.25 | 3.6 | 3980 | 800 | 2.1 | – | – | – | – | –
16 | COc1cc(C[S+]([O-])c2nc3cc(OC(F)(F)C(F)F)ccc3[nH]2)ncc1C (stereo unspecified) | 0.1 | 5.5 | 1260 | 18 | 0.2 | 4.95 | 8 | – | – | –
17 | COc1ccc2[nH]c([S+]([O-])Cc3ncc(C)c(OC)c3C)nc2c1 (stereo unspecified) [OMEPRAZOLE] | 0.0667 | 4.5 | – | 80 | 1 | 4.13 | 8.98 | – | – | –
18 | COc1ccnc(C[S+]([O-])c2nc3cc4c(cc3[nH]2)OC(F)(F)O4)c1C (stereo unspecified) | 0.167 | 4.6 | 1000 | – | 0.5 | 4.73 | 7.93 | Insoluble to measure | – | –

Further lines, results first:

Row | half-life [1] [h] | -Log IC50 [2] | IC50 [3] [nM] | half-life [4] [h] | half-life [5] [h] | pKa [6] | pKa [7] | T1/2 [8] | T1/2 [9] | T1/2 [10] | Structure (SMILES)
19 | 0.333 | 4.2 | 7940 | 43 | 6.8 | – | – | – | – | – | COc1cnc(C[S+]([O-])c2nc3cc(OC(F)(F)C(F)F)ccc3[nH]2)c(C)c1OC (stereo unspecified)
20 | 0.133 | 4.7 | 3160 | 4 | 0.5 | – | – | – | – | – | COc1ccnc(C[S+]([O-])c2nc3cc(F)c(OC(F)F)cc3[nH]2)c1C (stereo unspecified)
21 | 0.1 | 5 | 1580 | 11 | 0.2 | 4.96 | 8.31 | – | – | – | COc1cc2[nH]c([S+]([O-])Cc3nccc(OC)c3C)nc2cc1OC(F)F (stereo unspecified)
22 | 0.0833 | 5.5 | 398 | – | 0.3 | – | – | Insoluble to measure | – | – | COc1ccnc(C[S+]([O-])c2nc3cc(OC(F)(F)C(F)F)ccc3[nH]2)c1C (stereo unspecified)
23 | 0.15 | 3.7 | – | 130 | 3 | 3.92 | 8.19 | – | – | – | COc1ccnc(C[S+]([O-])c2nc3cc(OC(F)F)ccc3[nH]2)c1OC (stereo unspecified) [PANTOPRAZOLE]
24 | 0.167 | 4.4 | 1260 | 63 | 0.8 | 4.25 | 7.91 | – | – | – | COc1ccnc(C[S+]([O-])c2nc3cc(OC(F)(F)C(F)F)ccc3[nH]2)c1 (stereo unspecified)
25 | 0.183 | 3.5 | 1000 | > 200 | 7.6 | 3.9 | 8.52 | – | – | – | COc1ccnc(C[S+]([O-])c2nc3cc(OCC(F)(F)F)ccc3[nH]2)c1OC (stereo unspecified)
26 | 0.0833 | 5.4 | 794 | 5 | 0.15 | 4.97 | 8.51 | – | – | – | COc1ccnc(C[S+]([O-])c2nc3cc(OCC(F)(F)F)ccc3[nH]2)c1C (stereo unspecified)
